The values below come from ChEMBL document CHEMBL1149663, “Design, synthesis and biological evaluation of 1,4-benzodiazepine-2,5-dione-based HDAC inhibitors” (Bioorg Med Chem Lett, 2007).

Calls of active or inactive are those of the source. The calls are words filed in the database; no cut-off is given here.

The IC50 is the concentration that inhibits the measured activity by half.

Assay [1] in a line: (§1) Antiproliferative activity against H661 cells after 48 hrs by XTT assay. It is filed as functional, cell-based. To be noted: Homo sapiens, NCI-H661, 48 h. In short, it runs like this: (§2)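 Non-small cell lung cancer H661 cells were treated for 48 h, and proliferation was read by XTT assay as % of untreated control. Each analogue was run in three to four independent experiments, each in triplicate. IC50 was taken from the proliferation curves as the concentration giving 50% inhibition of proliferation.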
On the technique in general: Tetrazolium dyes change colour on reduction, which living cells bring about.

Assay [2] in a line: Antiproliferative activity against H661 cells at 5 uM after 48 hrs by XTT assay. It is filed as functional, Homo sapiens, NCI-H661. In a few lines: as §2
The test system of the next assay is NCI-H661. The description is as §1. It is filed as functional, cell-based. To be noted: Homo sapiens. In short, it runs like this:
as §2

`O=C(CCCCCN1C(=O)c2ccccc2N(Cc2cccc3ccccc23)C(=O)[C@@H]1Cc1ccccc1)NO` yielded an IC50 in assay [1] of 16 µM. As for `O=C(CCCCCN1C(=O)c2ccccc2N(Cc2ccccc2)C(=O)[C@@H]1Cc1ccccc1)NO`, in assay [2], the Activity is reported as 40%. This molecule also displayed an IC50 in assay [1] of 6 µM. `Cc1cc(C)cc(CN2C(=O)[C@H](Cc3ccccc3)N(C/C=C/CCC(=O)NO)C(=O)c3ccccc32)c1` returned an IC50 in assay [1] of 17 µM. As for `CC(/C=C/C(=O)NO)=C\[C@@H](C)C(=O)c1ccc(N(C)C)cc1` [TRICHOSTATIN], the IC50 in assay [1] worked out at 0.085 µM. Take `Cc1cc(C)cc(CN2C(=O)[C@H](Cc3ccccc3)N(CCCCCC(=O)NO)C(=O)c3ccccc32)c1`: the Activity in assay [2] was determined as 80%. In addition, the IC50 in assay [1] was 8 µM. Consider `CN1C(=O)[C@H](Cc2ccccc2)N(CCCCCC(=O)NO)C(=O)c2ccccc21`, for which the outcome in the assay on NCI-H661 was inactive. `O=C(CC/C=C/CN1C(=O)c2ccccc2N(Cc2ccccc2)C(=O)[C@@H]1Cc1ccccc1)NO`: the Activity in assay [2] is listed as 80%. This molecule returned an IC50 in assay [1] of 8 µM.
